tested on: HCT-15; experiment: Growth inhibition of human HCT15 cells at 10 uM after 48 hrs by coulter counter analysis; format: functional; conditions: HCT-15, 48 h, read-out: GI
In short: (§1)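 Single-dose NCI 60-line panel screen of test compounds. Cells grown in RPMI 1640 with 10% FBS. Compounds dissolved in DMSO, then diluted in phosphate buffer saline (final DMSO below 1%). Wells run in duplicate at 6 × 10⁴ cells/ml. Controls held PBS and DMSO at matching dilutions. Incubation 48 h at 37 °C under humidified 5% CO2. Cells diluted tenfold in saline and counted by Coulter counter. Percent growth inhibition taken from mean-graph of treated-cell growth.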

SMILES | inhibition of growth at 10 µM
O=C(CN1CCN(c2ccccc2)CC1)Nc1nc(-c2ccccc2)cs1 | 54.6%

tested on: BT-549; experiment: Growth inhibition of human BT549 cells at 10 uM after 48 hrs by coulter counter analysis; format: functional; conditions: BT-549, 48 h, read-out: GI; in short: as §1

SMILES | inhibition of growth at 10 µM
O=C(CN1CCN(c2ccccc2)CC1)Nc1nc(-c2ccccc2)cs1 | 11.3%

tested on: RPMI-8226; experiment: Growth inhibition of human RPMI8226 cells at 10 uM after 48 hrs by coulter counter analysis; format: functional; conditions: RPMI-8226, 48 h, read-out: GI; in short: as §1

SMILES | inhibition of growth at 10 µM
O=C(CN1CCN(c2ccccc2)CC1)Nc1nc(-c2ccccc2)cs1 | 25%

tested on: SR; experiment: Growth inhibition of human SR cells at 10 uM after 48 hrs by coulter counter analysis; format: functional; conditions: read-out: GI
In short: (§2)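 Single-dose screen in the NCI 60 cell line panel. Cells grown in RPMI 1640 with 10% FBS. Compounds dissolved in DMSO and diluted in phosphate buffered saline, final DMSO under 1%. Duplicate wells seeded from culture at 6 × 10⁴ cells/ml. Incubated 48 h at 37 °C, humidified, 5% CO2. Cells diluted tenfold in saline and Coulter-counted. Percent growth inhibition computed against PBS/DMSO controls.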

SMILES | inhibition of growth at 10 µM
O=C(CN1CCN(c2ccccc2)CC1)Nc1nc(-c2ccccc2)cs1 | < 10%

tested on: T47D; experiment: Growth inhibition of human T47D cells at 10 uM after 48 hrs by coulter counter analysis; format: functional; conditions: read-out: GI; in short: as §2

SMILES | inhibition of growth at 10 µM
O=C(CN1CCN(c2ccccc2)CC1)Nc1nc(-c2ccccc2)cs1 | 29.7%

tested on: MDA-MB-231; experiment: Growth inhibition of human MDA-MB-231 cells at 10 uM after 48 hrs by coulter counter analysis; format: functional; conditions: MDA-MB-231, 48 h, read-out: GI; in short: as §1

SMILES | inhibition of growth at 10 µM
O=C(CN1CCN(c2ccccc2)CC1)Nc1nc(-c2ccccc2)cs1 | 29.2%

tested on: UACC-62; experiment: Growth inhibition of human UACC62 cells at 10 uM after 48 hrs by coulter counter analysis; format: functional; conditions: UACC-62, 48 h, read-out: GI; in short: as §2

SMILES | inhibition of growth at 10 µM
O=C(CN1CCN(c2ccccc2)CC1)Nc1nc(-c2ccccc2)cs1 | 36.6%

tested on: SF-539; experiment: Growth inhibition of human SF539 cells at 10 uM after 48 hrs by coulter counter analysis; format: functional; conditions: SF-539, 48 h, read-out: GI; in short: as §1

SMILES | inhibition of growth at 10 µM
O=C(CN1CCN(c2ccccc2)CC1)Nc1nc(-c2ccccc2)cs1 | < 10%

tested on: OVCAR-5; experiment: Growth inhibition of human OVCAR5 cells at 10 uM after 48 hrs by coulter counter analysis; format: functional; conditions: OVCAR-5, 48 h, read-out: GI; in short: as §1

SMILES | inhibition of growth at 10 µM
O=C(CN1CCN(c2ccccc2)CC1)Nc1nc(-c2ccccc2)cs1 | < 10%

tested on: SK-MEL-2; experiment: Growth inhibition of human SK-MEL-2 cells at 10 uM after 48 hrs by coulter counter analysis; format: functional; conditions: SK-MEL-2, 48 h, read-out: GI; in short: as §1

SMILES | inhibition of growth at 10 µM
O=C(CN1CCN(c2ccccc2)CC1)Nc1nc(-c2ccccc2)cs1 | 11.6%

tested on: SF-295; experiment: Growth inhibition of human SF295 cells at 10 uM after 48 hrs by coulter counter analysis; format: functional; conditions: SF-295, 48 h, read-out: GI; in short: as §1

SMILES | inhibition of growth at 10 µM
O=C(CN1CCN(c2ccccc2)CC1)Nc1nc(-c2ccccc2)cs1 | 15.9%

tested on: NCI-H322M; experiment: Growth inhibition of human NCI-H322M cells at 10 uM after 48 hrs by coulter counter analysis; format: functional; conditions: read-out: GI; in short: as §1

SMILES | inhibition of growth at 10 µM
O=C(CN1CCN(c2ccccc2)CC1)Nc1nc(-c2ccccc2)cs1 | 11.3%

tested on: not listed separately; experiment: Growth inhibition of human NCI-ADR-RES cells at 10 uM after 48 hrs by coulter counter analysis; format: functional; conditions: read-out: GI; in short: as §1

SMILES | inhibition of growth at 10 µM
O=C(CN1CCN(c2ccccc2)CC1)Nc1nc(-c2ccccc2)cs1 | 23%

tested on: HCC 2998; experiment: Growth inhibition of human HCC2998 cells at 10 uM after 48 hrs by coulter counter analysis; format: functional; conditions: HCC 2998, 48 h, read-out: GI; in short: as §1

SMILES | inhibition of growth at 10 µM
O=C(CN1CCN(c2ccccc2)CC1)Nc1nc(-c2ccccc2)cs1 | < 10%

tested on: ACHN; experiment: Growth inhibition of human ACHN cells at 10 uM after 48 hrs by coulter counter analysis; format: functional; conditions: read-out: GI; in short: as §1

SMILES | inhibition of growth at 10 µM
O=C(CN1CCN(c2ccccc2)CC1)Nc1nc(-c2ccccc2)cs1 | 16.2%

tested on: KM12; experiment: Growth inhibition of human KM12 cells at 10 uM after 48 hrs by coulter counter analysis; format: functional; conditions: KM12, 48 h, read-out: GI; in short: as §1

SMILES | inhibition of growth at 10 µM
O=C(CN1CCN(c2ccccc2)CC1)Nc1nc(-c2ccccc2)cs1 | < 10%

tested on: MDA-MB-435; experiment: Growth inhibition of human MDA-MB-435 cells at 10 uM after 48 hrs by coulter counter analysis; format: functional; conditions: MDA-MB-435, 48 h, read-out: GI; in short: as §1

SMILES | inhibition of growth at 10 µM
O=C(CN1CCN(c2ccccc2)CC1)Nc1nc(-c2ccccc2)cs1 | < 10%

tested on: OVCAR-4; experiment: Growth inhibition of human OVCAR4 cells at 10 uM after 48 hrs by coulter counter analysis; format: functional; conditions: OVCAR-4, 48 h, read-out: GI; in short: as §1

SMILES | inhibition of growth at 10 µM
O=C(CN1CCN(c2ccccc2)CC1)Nc1nc(-c2ccccc2)cs1 | < 10%

From ChEMBL document CHEMBL2040727, “Substituted thiazoles VI. Synthesis and antitumor activity of new 2-acetamido- and 2 or 3-propanamido-thiazole analogs” (2012)
